In ChEMBL document CHEMBL3112487, “Synthesis and antifungal activity of ASP9726, a novel echinocandin with potent Aspergillus hyphal growth inhibition” (2014):
≈ marks a conversion by molar mass, not a printed value. Calls of active or inactive are those of the source. The calls are words filed in the database; no cut-off is given here.

Columns and labels:
[1] = tested on: Aspergillus fumigatus; test: Antifungal activity against Aspergillus fumigatus 20030 in ICR mouse invasive pulmonary aspergillosis model assessed as survival rate at 1.5 mg/kg, iv qd administered for 10 days measured on day 11 relative to control; assay type: functional
[2] = tested on: Aspergillus fumigatus; test: Antifungal activity against Aspergillus fumigatus 20024 in human serum assessed as formation of small, rounded and compact microcolonies with severely stunted hypha at 4 fold MEC after 48 hrs by microscopic analysis; assay type: functional, organism-based
[3] = tested on: Nakaseomyces glabratus; test: Antifungal activity against echinocandin-resistant Candida glabrata FP2307 in human serum assessed as hyphal growth inhibition after 48 hrs by microscopic analysis; assay type: functional
How it was run: (§1)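 Susceptibility testing followed CLSI M27-A3 or M38-A2 standards, using human serum as the growth medium. Fungi were exposed to drug and incubated at 37 °C under 5% CO2 for 48 h.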

[4] = tested on: Aspergillus fumigatus; test: Antifungal activity against Aspergillus fumigatus 20024 in human serum assessed as hyphal growth inhibition after 48 hrs by microscopic analysis; assay type: functional; settings: Aspergillus fumigatus, 20024, Serum; how it was run: as §1
[5] = tested on: Candida albicans; test: Antifungal activity against Candida albicans 20015 in human serum assessed as hyphal growth inhibition after 48 hrs by microscopic analysis; assay type: functional; settings: Candida albicans, 20015, Serum; how it was run: as §1
[6] = tested on: Candida parapsilosis; test: Antifungal activity against Candida parapsilosis 20009 in human serum assessed as hyphal growth inhibition after 48 hrs by microscopic analysis; assay type: functional; settings: Lodderomyces parapsilosis, 20009, Serum; how it was run: as §1
[7] = tested on: Aspergillus fumigatus; test: Antifungal activity against Aspergillus fumigatus 20030 in ICR mouse invasive pulmonary aspergillosis model assessed as survival rate at 3 mg/kg, iv qd administered for 10 days measured on day 11 relative to control; assay type: functional
[8] = tested on: Aspergillus fumigatus; test: Antifungal activity against Aspergillus fumigatus 20024 in human serum assessed as formation of large microcolonies with elongated hypha in all direction at 4 fold MEC after 48 hrs by microscopic analysis; assay type: functional, organism-based

Row | Structure (SMILES) | survival at 1.5 mg/kg [1] | Activity [2] | MIC [3] | MIC [4] | MIC [5] | MIC [6] | survival at 3 mg/kg [7] | Activity [8]
1 | COc1cc(C[C@@H](O)[C@@H]2NC(=O)[C@@H]3C[C@@H](O)CN3C(=O)[C@H]([C@@H](C)O)NC(=O)[C@@H](NC[C@H]3CC[C@H](c4nnc(-c5ccc(N6CCC(OC)(C7CCCCC7)CC6)cc5)s4)CC3)C[C@@H](O)CNC(=O)[C@@H]3[C@@H](O)[C@@H](C)CN3C(=O)[C@H]([C@H](O)CCNC(CO)CO)NC2=O)ccc1O | 40% | Active | 2 µg/mL (≈ 1.48 µM) | 0.25 µg/mL (≈ 0.185 µM) | 0.25 µg/mL (≈ 0.185 µM) | 4 µg/mL (≈ 2.96 µM) | 70% | –
2 | CC[C@H](C)C[C@H](C)CCCCCCCCC(=O)N[C@H]1C[C@@H](O)[C@@H](NCCN)NC(=O)[C@@H]2[C@@H](O)CCN2C(=O)[C@H]([C@H](O)CCN)NC(=O)[C@H]([C@H](O)[C@@H](O)c2ccc(O)cc2)NC(=O)[C@@H]2C[C@@H](O)CN2C(=O)[C@H]([C@@H](C)O)NC1=O [CASPOFUNGIN] | 10% | – | > 64 µg/mL | 0.5 µg/mL (≈ 0.457 µM) | 0.25 µg/mL (≈ 0.229 µM) | 64 µg/mL (≈ 58.5 µM) | 20% | inactive
